Assay results taken from ChEMBL document CHEMBL3232721, “4-Oxo-1,4-dihydro-quinoline-3-carboxamides as BACE-1 inhibitors: synthesis, biological evaluation and docking studies” (Eur J Med Chem, 2014).

How the values were obtained:
[1] = target: T1, Beta-secretase 1 (Homo sapiens, UniProt P56817); test: Inhibition of BACE-1 (unknown origin) at 10 uM by FRET assay relative to control
Summary of the method: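 FRET-based BACE-1 activity kit used per the kit protocol, except total reaction volume was cut to […]. Each compound tested at a single concentration of 10 µM. Result given as percent inhibition of BACE-1 activity, from two independent experiments.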

[2] = target: T1, Beta-secretase 1; test: Inhibition of BACE-1 (unknown origin) by FRET assay
Summary of the method: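 BACE-1 FRET kit assay following the kit protocol, with total reaction volume reduced to […]. Compounds exceeding 50% inhibition at the single-point screen were retested across several concentrations. IC50 derived from linear regression parameters, reported as the mean of at least two experiments.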

[3] = system: HEK293; test: Cytotoxicity against HEK293 cells after 72 hrs by CellTiterGlo assay; type: cell-based; conditions: Homo sapiens, HEK293, 72 h
Summary of the method: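 HEK293 grown in DMEM with 10% FBS, 100 units/mL penicillin and 100 units/mL streptomycin at 37 °C, 5% CO2. Seeded at 1000 cells/well in 384-well format, then exposed to test agents from a top working level of […], serially diluted threefold ten more times. Staurosporine positive control. After 72 h, CellTiter Glo reagent (10%) added and ATP luminescence read. IC50 taken from log dose–viability curves.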

T1 sequence (P56817 whole entry): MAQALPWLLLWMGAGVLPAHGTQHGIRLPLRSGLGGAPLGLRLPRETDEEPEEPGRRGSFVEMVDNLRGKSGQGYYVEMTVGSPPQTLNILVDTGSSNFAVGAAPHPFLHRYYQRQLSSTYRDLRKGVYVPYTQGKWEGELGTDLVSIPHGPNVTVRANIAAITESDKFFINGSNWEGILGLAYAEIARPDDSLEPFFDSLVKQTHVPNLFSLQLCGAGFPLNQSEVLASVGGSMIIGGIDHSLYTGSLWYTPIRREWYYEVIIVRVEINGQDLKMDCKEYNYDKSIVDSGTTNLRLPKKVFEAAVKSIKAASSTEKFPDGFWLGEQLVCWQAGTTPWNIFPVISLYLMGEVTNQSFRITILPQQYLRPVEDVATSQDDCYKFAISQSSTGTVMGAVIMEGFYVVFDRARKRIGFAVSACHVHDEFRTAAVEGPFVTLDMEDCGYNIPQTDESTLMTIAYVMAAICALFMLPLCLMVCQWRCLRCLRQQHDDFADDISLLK

inhibition [1] | IC50 [2] | SMILES | IC50 [3]
30.4% | – | O=C(NCc1ccc(F)cc1)c1c[nH]c2ccc(S(=O)(=O)Nc3cccc(C(F)(F)F)c3)cc2c1=O | –
50.4% | 7.04 µM | COc1ccc(CNC(=O)c2c[nH]c3ccc(S(=O)(=O)Nc4cccc(C(F)(F)F)c4)cc3c2=O)cc1 | > 50 µM
32.9% | – | Cc1ccccc1-c1ccc2[nH]cc(C(=O)NCc3ccco3)c(=O)c2c1 | –
84.6% | 1.85 µM | O=C(NCc1cccc(F)c1)c1c[nH]c2ccc(S(=O)(=O)Nc3cccc(C(F)(F)F)c3)cc2c1=O | > 50 µM
71.1% | 1.61 µM | O=C(NCc1ccco1)c1c[nH]c2ccc(S(=O)(=O)Nc3cccc(C(F)(F)F)c3)cc2c1=O | > 50 µM
77.6% | 1.89 µM | Cc1ccccc1-c1ccc2[nH]cc(C(=O)NCc3cccc(Br)c3)c(=O)c2c1 | > 50 µM
38.1% | – | Cc1ccccc1-c1ccc2[nH]cc(C(=O)NCc3ccc(C(F)(F)F)cc3)c(=O)c2c1 | –
– | – | CN[C@@H]1C[C@H]2O[C@@](C)([C@@H]1OC)n1c3ccccc3c3c4c(c5c6ccccc6n2c5c31)C(=O)NC4 [STAUROSPORINE] | 0.056 µM
65.6% | 7.18 µM | O=C(NC1CCCCC1)c1c[nH]c2ccc(S(=O)(=O)Nc3cccc(C(F)(F)F)c3)cc2c1=O | > 50 µM
77.8% | 11.5 µM | Cc1ccccc1-c1ccc2[nH]cc(C(=O)NC3CCCCC3)c(=O)c2c1 | > 50 µM
73.5% | 2.2 µM | COc1cccc(CNC(=O)c2c[nH]c3ccc(S(=O)(=O)Nc4cccc(C(F)(F)F)c4)cc3c2=O)c1 | > 50 µM
35.7% | – | O=C(NCc1cccnc1)c1c[nH]c2ccc(S(=O)(=O)Nc3cccc(C(F)(F)F)c3)cc2c1=O | –
11.3% | – | O=C(NCc1ccc2c(c1)OCO2)c1c[nH]c2ccccc2c1=O | –
67.4% | 6.18 µM | Cc1ccccc1-c1ccc2[nH]cc(C(=O)NCc3cccc(C(F)(F)F)c3)c(=O)c2c1 | > 50 µM
10.2% | – | Cc1ccccc1-c1ccc2[nH]cc(C(=O)NCc3cccnc3)c(=O)c2c1 | –
12.3% | – | Cc1ccccc1-c1ccc2[nH]cc(C(=O)NCc3cccc(F)c3)c(=O)c2c1 | –
